Test [1] deals with Sigma non-opioid intracellular receptor 1 (Cavia porcellus, UniProt Q60492). Description: Displacement of [3H]-(+)-pentazocine from sigma1 receptor in guinea pig brain cortex membranes measured after 120 mins by scintillation counting analysis. In kind it is cell membranes. For orientation: In a radioligand displacement assay an active substance lowers the binding of a labelled ligand.

In test [2] the target is T1, Sigma intracellular receptor 2 (Rattus norvegicus, UniProt Q5U3Y7).
T1 sequence (Q5U3Y7 whole entry): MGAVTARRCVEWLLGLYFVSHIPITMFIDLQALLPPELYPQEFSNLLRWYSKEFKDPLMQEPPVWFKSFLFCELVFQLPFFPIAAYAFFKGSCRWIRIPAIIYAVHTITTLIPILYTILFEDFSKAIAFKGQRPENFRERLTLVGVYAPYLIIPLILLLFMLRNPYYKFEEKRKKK
Description: Displacement of [3H]di-o-tolylguanidine from sigma2 receptor in rat liver membranes measured after 120 mins by scintillation counting analysis. The format is cell membranes.

The target of test [3] is Glutamate receptor ionotropic, NMDA 2B (Homo sapiens, UniProt Q05586+Q13224). Description: Displacement of [3H]-ifenprodil from GluN2B (unknown origin) expressed in L(tk) cells by radio ligand binding assay. The format is cell-based. Put shortly:
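Mouse L(tk-) cells stably carrying dexamethasone-inducible GluN1a/GluN2B (1:5) were induced for 24 h with 4 μM dexamethasone plus 4 μM ketamine, then sonicated to membranes (about 20 μg protein). […] Filtration and scintillation counting, in duplicate. Ki by Cheng–Prusoff (Kd 7.6 nM), mean ± SEM of n=3.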

The target in test [4] is T2, Glutamate receptor ionotropic, NMDA 2B (Homo sapiens, UniProt Q13224). Kind of test: Displacement of [3H]-ifenprodil from GluN2B (unknown origin) expressed in mouse L(tk) cells measured after 120 mins by scintillation counting analysis.
For test [5], the target named is T2, Glutamate receptor ionotropic, NMDA 2B. Description: Inhibition of GluN2B (unknown origin).

T2 sequence (Q13224 whole entry): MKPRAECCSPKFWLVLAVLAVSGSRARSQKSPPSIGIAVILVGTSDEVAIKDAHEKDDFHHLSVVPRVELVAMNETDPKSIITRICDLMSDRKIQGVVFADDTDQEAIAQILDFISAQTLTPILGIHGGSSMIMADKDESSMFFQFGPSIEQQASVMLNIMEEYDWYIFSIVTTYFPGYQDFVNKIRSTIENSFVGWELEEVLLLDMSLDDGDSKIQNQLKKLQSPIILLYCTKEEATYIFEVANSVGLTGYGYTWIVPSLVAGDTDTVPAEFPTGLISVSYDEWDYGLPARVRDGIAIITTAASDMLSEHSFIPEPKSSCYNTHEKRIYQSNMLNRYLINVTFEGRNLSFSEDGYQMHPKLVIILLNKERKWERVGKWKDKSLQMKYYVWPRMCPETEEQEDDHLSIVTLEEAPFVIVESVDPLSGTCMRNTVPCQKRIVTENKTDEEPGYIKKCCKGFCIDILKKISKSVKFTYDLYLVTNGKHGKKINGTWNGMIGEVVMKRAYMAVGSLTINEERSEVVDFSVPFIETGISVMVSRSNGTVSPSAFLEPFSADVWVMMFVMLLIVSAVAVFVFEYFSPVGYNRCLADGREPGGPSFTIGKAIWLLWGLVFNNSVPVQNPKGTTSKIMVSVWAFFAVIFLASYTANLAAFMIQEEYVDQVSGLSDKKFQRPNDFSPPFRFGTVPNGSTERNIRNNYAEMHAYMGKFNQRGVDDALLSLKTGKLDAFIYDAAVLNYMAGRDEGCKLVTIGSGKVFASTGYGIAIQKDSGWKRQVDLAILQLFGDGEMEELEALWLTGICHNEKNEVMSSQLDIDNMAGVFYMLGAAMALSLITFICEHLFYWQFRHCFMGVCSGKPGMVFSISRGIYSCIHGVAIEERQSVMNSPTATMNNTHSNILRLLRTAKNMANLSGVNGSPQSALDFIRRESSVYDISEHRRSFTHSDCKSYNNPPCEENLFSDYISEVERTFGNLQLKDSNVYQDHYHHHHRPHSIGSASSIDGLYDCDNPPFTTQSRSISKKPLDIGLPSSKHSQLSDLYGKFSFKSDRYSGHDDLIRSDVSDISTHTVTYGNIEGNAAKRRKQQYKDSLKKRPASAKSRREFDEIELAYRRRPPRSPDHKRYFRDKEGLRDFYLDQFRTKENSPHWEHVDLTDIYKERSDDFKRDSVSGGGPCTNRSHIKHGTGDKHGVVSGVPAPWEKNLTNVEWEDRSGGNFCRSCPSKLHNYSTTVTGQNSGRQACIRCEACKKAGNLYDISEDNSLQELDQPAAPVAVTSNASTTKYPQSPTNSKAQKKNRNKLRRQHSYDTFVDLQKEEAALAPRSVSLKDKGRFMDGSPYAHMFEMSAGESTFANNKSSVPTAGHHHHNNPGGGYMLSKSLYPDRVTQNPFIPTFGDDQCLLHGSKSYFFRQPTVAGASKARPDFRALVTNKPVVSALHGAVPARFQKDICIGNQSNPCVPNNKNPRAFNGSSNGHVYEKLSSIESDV
Chain of Sigma non-opioid intracellular receptor 1 (Q60492 whole entry): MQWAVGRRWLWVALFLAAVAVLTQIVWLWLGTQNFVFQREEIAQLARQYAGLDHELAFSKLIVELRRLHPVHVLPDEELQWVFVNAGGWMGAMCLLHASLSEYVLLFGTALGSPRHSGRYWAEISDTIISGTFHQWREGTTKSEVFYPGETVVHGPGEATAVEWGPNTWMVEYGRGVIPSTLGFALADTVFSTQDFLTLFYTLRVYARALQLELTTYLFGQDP
Chain of Glutamate receptor ionotropic, NMDA 2B (Homo sapiens, UniProt Q05586+Q13224) (Q13224 whole entry, one chain of several): as the sequence (Q13224 whole entry) above

What is called Ki is a dissociation constant, usually derived from enzyme kinetics or from competition with a known ligand. The low end stands for tighter binding, the high end for weaker binding. With `Nc1ccc2c(c1)CCC(NCc1ccccc1)CC2` (stereo unspecified), the Ki came out at 470 nM in test [1], 770 nM in test [2], 128 nM in test [3] and 128 nM in test [4].
Regarding `c1ccc(CNC2CCc3ccsc3CC2)cc1` (stereo unspecified), the Ki in test [1] came to 79 nM; in test [2], 50 nM; in test [4], 26 nM.
For `OC1CC(NCc2ccccc2)CCc2sccc21` (mixture of isomers), the Ki worked out at 737 nM in test [1], 606 nM in test [2] and 204 nM in test [4].
For `COc1ccc2c(c1)CC[C@H](NCCCc1ccccc1)C[C@@H]2O` (relative stereo), the results for the Ki in test [1] and in test [2] were 132 nM and 9.2 nM, respectively.
Consider `COc1ccc2c(c1)CC[C@H](NCCCc1ccccc1)C[C@H]2O` (relative stereo), for which the Ki in test [1] came to 167 nM; in test [2], 1100 nM; in test [5], 48 nM; in test [4], 48 nM.

(Values after ChEMBL document CHEMBL4480375, “Synthesis and receptor binding of thiophene bioisosteres of potent GluN2B ligands with a benzo[7]annulene-scaffold” (Medchemcomm, 2019).)
